CAL PDZ FP-1 = inhibitors of human CAL PDZ peptide binding. inhibition, % at 20 µM. purified CAL PDZ, TMR-peptide fluorescence polarization, 1 h. 330,000 tested, 0.02% active. AID 504414;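 active = highest replicate inhibition of at least 40%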;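 note: plate controls were DMSO neutral control wells for no effect and unlabeled competitor peptide control wells for full effect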
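Control set: unlabelled peptide and DMSO controls / Material: purified CerCALP PDZ construct / Timing: 1 h incubation at room temperature before polarization reading / Doses: 20 µM, one dose / Detection: fluorescence polarization (mP)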
CAL PDZ FP-2 = CAL PDZ (human) peptide binding inhibition. purified CAL PDZ, TMR-peptide fluorescence polarization, 1 h. Q9HD26. inhibition, % at 24.9 µM. 300,000 tested, 0.92% active;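 active = mean inhibition of at least 30% with at least half of replicates also reaching 30%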;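 note: 0% = DMSO neutral control and 100% = excess unlabeled competitor peptide PRC23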
PvdQ inh = P. aeruginosa PvdQ acylase inhibition; AID 488965; 340,000 tested, 0.063% active; purified PvdQ acylase, fluorescence plate reader; inhibition, % at 10 µM; in the data active = inhibition above about 30%, passing the limit was not always enough;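 note: 0% = vehicle neutral wells and 100% = reference inhibitor wells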
miR-122 sensor = blocks miR-122 activity in Huh7 sensor cells; Huh7 miR-122 Renilla luciferase sensor, 48 h; neutral wells = 0, positive control = 100; activation (reporter increase), % at 12.5 µM; 340,000 tested, 0.3% active;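 active = mean replicate activation score at least 90 and every replicate individually at or above 90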;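 note: higher luciferase means less miR-122 activity so hits act as miR-122 inhibitors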
An asterisk follows results filed as active; . = no result shown; + = active, no number; [ ] = remark or other dose. In the library only some 0.95% were active in any assay of this set; here they are far more common.

SMILES	CAL PDZ FP-1	CAL PDZ FP-2	PvdQ inh	miR-122 sensor
CN(C)C(=O)c1ccc(NC(=O)c2cccc(S(=O)(=O)N3CCN(Cc4ccccc4)CC3)c2)cc1	-1	-4	-11	.
COc1cc(NS(=O)(=O)c2cc(C(=O)NCCc3ccccn3)ccc2OC)cc(OC)c1	0	-1	-3	17
O=S(Cc1ccccc1)CC(O)(c1ccc(Cl)cc1)c1ccc(Cl)cc1 (stereo not given)	-1	-3	-6	139*
COc1ccc(-c2cc(-c3nc4ccccn4c3NCc3ccccc3)ccc2OC)cc1	1	4	-6	-32
O=C(C1CC1)N1CCN(c2ccc([N+](=O)[O-])cc2)CC1	.	.	.	2
Cc1cc(C(=O)Nc2cccc3c2O[C@H](CN(C)C(=O)Nc2ccc(F)cc2)[C@@H](C)CN([C@H](C)CO)C3=O)n(C)n1	.	.	.	8[16.7 µM]
COc1ccc(OC)c(/C=C/C(=O)OCC(=O)Nc2ccc(Cl)c(S(=O)(=O)N(C)C)c2)c1	-1	.	-11	.
CCOc1cc(N2CCOCC2)c(OCC)cc1NC(=O)c1ccc(OC)cc1	1	-2	-13	-10
COCc1[nH][nH]c(=O)c1/C=N/N1CCOCC1	-1	43*	-14	.
Cc1ccc(/C=N/N(C)S(=O)(=O)c2ccc(C)cc2)cc1	.	49*	-15	5
NC(=NCCc1ccc(Cl)cc1)NS(=O)(=O)c1ccc(F)cc1	-1	46*	-8	.
O=C(O)c1cccc(Nc2nc(-c3ccc([N+](=O)[O-])cc3)nc3ccccc23)c1	0	-1	-14	.
COC(=O)c1cccc(C(=O)Nc2ccc(C)cc2)n1	-2	-2	-2	0
CCS(=O)(=O)N1Cc2ccccc2CC1C(=O)NCC12CC3CC(CC(C3)C1)C2 (stereo not given)	-1	-9	-2	256*
CCOC(=O)CN(C(=O)CSc1nnc(-c2cccc(OC)c2)o1)c1ccc(F)cc1	13	32*	-18	-16
COC(=O)c1c(NC(=O)c2ccco2)sc2c1CCC2	-1	-1	-12	14
c1ccc2nc3c(nc2c1)OCC1CCCCN31 (stereo not given)	0	-4	-7	5
Clc1ccc2nc3c4ccccc4cnn3c2c1	-6	-7	33*	.
O=C(CNS(=O)(=O)c1ccc([N+](=O)[O-])cc1)N/N=C/c1ccc(O)cc1O	.	34*	-11	-13
CN(c1ncnc(N)c1[N+](=O)[O-])C1CCCCC1	-3	-2	38*	8
c1cncc(-c2nc3ccccc3[nH]2)c1	-1	-2	-5	.
N#Cc1c(NC(=O)c2cccnc2)sc2c1CCC2	0	2	-16	8
C=CCN1C=CC=C/C1=C1\SC(=S)N(C)C1=O	-1	35*	-10	-7
Cc1cccc(/C=N/NC(=O)c2cc(C)nc3ccccc23)n1	-1	151*	-8	3
O=S(=O)(NC1CCCCC1)c1cccc(-c2nnc(-c3ccccc3)o2)c1	-2	-5	3	100*
SMILES	CAL PDZ FP-1	CAL PDZ FP-2	PvdQ inh	miR-122 sensor
CCc1ccccc1NC(=O)CSC1=C(C#N)C(c2ccc(O)c(OC)c2)C2=C(CCCC2=O)N1 (stereo not given)	-2	0	-14	-3
CCCN1C(=O)N(C)C(N(O)C(=O)NC)C1(C)C (stereo not given)	0	39*	-13	-2
Cc1cc(C)nc(SCc2cc(=O)c(OC(=O)c3cc([N+](=O)[O-])ccc3Cl)co2)n1	1	-1	-2	.
COc1ccc(C2C(C(=O)c3ccco3)=C(O)C(=O)N2CC2CCCO2)cc1OC (stereo not given)	0	52*	-19	3
Clc1ccc(Nc2ncn[nH]2)cc1	-2	0	-6	0
Cc1ccc(-c2ccc(S(=O)(=O)NCc3ccco3)cc2)cc1	0	+	-9	.
COc1ccc(NC(=O)C#Cc2ccccc2)cc1	1	63*	-13	-8
COCc1[nH][nH]c(=O)c1C=Nc1ccccc1	-3	1	3	1
C=CCn1c(=S)[nH]c2scc(-c3cccs3)c2c1=O	-2	1	-11	1
CC(=O)Nc1sc(NC(=O)c2ccc(C)cc2)nc1-c1cccs1	.	73*	-17	7
O=C(Nc1nccs1)[C@@H]1[C@@H](CO)[C@@H]2Cn3c(cccc3=O)[C@H]1N2C(=O)C1CCC1	.	.	.	27[16.7 µM]
Cc1nnc(NC(=O)CSCc2c(C)noc2C)s1	-2	-3	-14	0
c1ccc2c(c1)ccc1nnnn12	1	0	-8	168*
COc1ccccc1NC(=S)N(Cc1ccc(C(=O)O)cc1)Cc1ccc(OC)c(OC)c1	0	50*	-12	-4

High-throughput results (PubChem)
